The nature of assay [1]: reducers of endogenous Her2 protein level, primary screen, SKBR3 breast tumor cells, AlphaScreen, ATP viability (AID 461).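 On Her2 level: lower value means less Her2 protein in the cells.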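 On viability: percent of carrier control wells set as 100% viability.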 Particulars: 18-24 h, measured here: SKBR3 viability, ATP luminescence, at 10 µM. (Bead proximity is the source of the signal in Alpha formats.)
Assay [2] deals with Receptor tyrosine-protein kinase erbB-2 (Homo sapiens) (UniProt P04626). The description is as above. The following applies: 18-24 h, at 10 µM, stronger effect = lower value.
Sequence of Receptor tyrosine-protein kinase erbB-2 (Homo sapiens) (P04626 whole entry, looked up): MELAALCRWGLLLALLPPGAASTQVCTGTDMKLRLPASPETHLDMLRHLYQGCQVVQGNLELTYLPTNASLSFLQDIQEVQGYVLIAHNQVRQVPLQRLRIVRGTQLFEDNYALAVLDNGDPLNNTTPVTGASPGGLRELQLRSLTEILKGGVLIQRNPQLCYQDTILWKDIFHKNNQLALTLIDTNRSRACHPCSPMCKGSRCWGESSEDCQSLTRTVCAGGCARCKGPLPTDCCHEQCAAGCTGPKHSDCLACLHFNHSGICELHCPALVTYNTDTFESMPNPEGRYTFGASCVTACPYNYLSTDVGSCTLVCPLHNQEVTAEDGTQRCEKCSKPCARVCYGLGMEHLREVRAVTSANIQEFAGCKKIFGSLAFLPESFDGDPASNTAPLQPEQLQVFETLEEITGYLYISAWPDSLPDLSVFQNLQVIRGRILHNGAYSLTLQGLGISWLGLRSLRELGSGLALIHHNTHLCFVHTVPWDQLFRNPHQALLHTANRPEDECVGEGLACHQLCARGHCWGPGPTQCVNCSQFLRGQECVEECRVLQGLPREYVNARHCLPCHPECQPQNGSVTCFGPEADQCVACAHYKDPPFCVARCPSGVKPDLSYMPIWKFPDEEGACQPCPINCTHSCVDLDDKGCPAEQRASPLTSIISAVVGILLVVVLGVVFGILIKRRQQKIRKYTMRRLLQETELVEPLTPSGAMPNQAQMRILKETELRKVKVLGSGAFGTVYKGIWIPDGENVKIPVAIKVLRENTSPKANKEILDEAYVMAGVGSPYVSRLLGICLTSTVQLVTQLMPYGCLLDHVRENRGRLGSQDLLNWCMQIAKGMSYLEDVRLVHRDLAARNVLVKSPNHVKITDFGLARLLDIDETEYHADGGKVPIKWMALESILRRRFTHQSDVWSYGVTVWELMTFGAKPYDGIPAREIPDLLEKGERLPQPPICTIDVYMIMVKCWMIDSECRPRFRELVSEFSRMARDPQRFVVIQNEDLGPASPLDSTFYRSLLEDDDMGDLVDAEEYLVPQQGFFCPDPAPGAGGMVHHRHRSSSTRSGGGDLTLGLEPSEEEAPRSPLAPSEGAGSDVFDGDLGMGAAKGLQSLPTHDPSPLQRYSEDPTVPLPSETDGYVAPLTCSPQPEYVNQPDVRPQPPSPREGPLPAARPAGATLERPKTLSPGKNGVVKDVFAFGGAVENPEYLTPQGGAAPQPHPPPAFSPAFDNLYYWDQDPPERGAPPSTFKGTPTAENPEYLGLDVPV
Assay [3] is described as follows: SK-BR-3 cell growth inhibitors, pilot screen, 24 h, human (AID 572;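 active means viability at or below 10% of carrier control in both of two separate runs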;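 further: compound exposure lasted between 18 and 24 h rather than exactly 24 h; 100% = carrier-treated control wells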). Particulars: SK-BR-3 viability, CellTiter-Glo luminescence, at 10 µM, stronger effect = lower value. (In general: In ATP-based viability assays light output follows the ATP content of the culture.)
Assay [4] is described as follows: HUVEC growth inhibition – cell-based, human, primary screen (AID 575;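 active means viability at or below 30% in both replicate assays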;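 further: 100% = median of untreated cell wells with 0.1% DMSO on each plate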). Particulars: HUVEC proliferation, CellTiter-Glo luminescence, 72 h; at 10 µM; stronger effect = lower value. The gist of the method:
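Test system: primary human umbilical vein endothelial cells. Quantity: 1250 cells/well. Compound: single 10 µM dose, 0.1% DMSO, from 5x medium stock. Timing: 72 h treatment at 37 °C. Detection: ATP-based CellTiter-Glo luminescent read. Benchmarks: vehicle and MePR control wells. Format: 384-well plates coated with collagen.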

Assay [5] can be described thus: growth inhibitors of H69AR lung tumor, primary screen, human, duplicate replicates (AID 580;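 active means viability at or under a set limit in both replicates, limit being median viability minus 3 SD, cut at about 48% in these data, passing the limit was not always enough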;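 further: 100% = mean luminescence of untreated wells and 0% = no signal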). Particulars: H69AR lung tumor cells viability, ATP luminescence, 72 h; at 10 µM; stronger effect = lower value.
Assay [6] in a line: reversal of MRP1-mediated doxorubicin resistance, pilot screen, H69AR cells, doxorubicin co-treatment (AID 601;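 active means viability loss from added drug above about 55%, and viability with drug at most 40%, in both replicates, limit read from the data, passing the limit was not always enough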). The following applies: CellTiter-Glo, 72 h, at 10 µM; for differential viability (reversal): stronger effect = higher value.
Assay [7] is described as follows: 384-well plate pilot, post-Golgi transport modulator project, inhibition of yeast transport mutant growth (AID 636; in the data active means inhibition above about 31%). Particulars: absorbance 615 nm, about 18 h, stronger effect = higher value.
Assay [8] in a line: growth suppression of yeast trafficking mutant, preliminary HTS, modulators of trafficking downstream of Golgi apparatus project, 1536-format plate, OD 615 nm (AID 637; in the data active means inhibition above about 30%). The following applies: yeast transport mutant growth, absorbance 615 nm, 18 h; stronger effect = higher value.
Setting [9] is: H69AR cells + 2 uM doxorubicin, measured here: viability with 2 uM doxorubicin, stronger effect = lower value.
The mark [10] stands for this setting: H69AR cells, compound alone cytotoxicity.

The structures appear in SMILES notation. Calls of active or inactive are those of the source.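 How the source made its calls, unless noted: active means Her2 level under about 52% in both replicate screens, with viability over 70% of control (limit read from the data); inconclusive means Her2 under the limit in one screen only, or viability under 70%; inactive means Her2 level above the set limit.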

As to `CC1c2nc3ccccc3n2C(CC(=O)NCc2ccccn2)C(=O)N1Cc1ccccc1` (stereo not given), the viability was 110% in assay [1]; 110% (inactive) in assay [3]; 96.3% (inactive) in assay [4]; 92.8% (inactive) in assay [5]; 85.5% in assay [6] (setting [9]); 92.8% in assay [6] (setting [10]). Moreover, the Her2 level in assay [2] was 72% (inactive). In addition, the differential viability (reversal) in assay [6] (H69AR cells + 2 uM doxorubicin) is 7.24% (inactive). Besides, the inhibition is -1.58% (inactive) in assay [7] and 1.59% (inactive) in assay [8].
On to `CC(=O)n1nc(-c2ccco2)nc1SCc1ccccc1`, for which the viability in assay [1] is 77%; in assay [3], 77% (inactive); in assay [4] it was 97.2% (inactive); in assay [5] it was 98.7% (inactive); in assay [6] (setting [9]), 83.8%; in assay [6] (setting [10]) it was 98.7%. Besides, the Her2 level in assay [2] was 103% (inactive). The differential viability (reversal) in assay [6] (H69AR cells + 2 uM doxorubicin) was 14.9% (inactive). For the same compound, the results for the inhibition in assay [7] and in assay [8] were 1.54% (inactive) and 0% (inactive), respectively.
With `COc1ccc(NC(=O)CCNC(=O)Cn2ccc3ccccc3c2=O)c(OC)c1`, the viability is 101% in assay [1]; 101% (inactive) in assay [3]; 108% (inactive) in assay [4]; 103% (inactive) in assay [5]; 88.1% in assay [6] (setting [9]); 103% in assay [6] (setting [10]). Also, in assay [2], the Her2 level is 91% (inactive). The differential viability (reversal) in assay [6] (H69AR cells + 2 uM doxorubicin) is 14.4% (inactive). Further, the inhibition was -7.97% (inactive) in assay [7] and 7.17% (inactive) in assay [8].
`C#CC1(O)CC(C)N(C)C(C)C1` (stereo not given): the viability is 105% in assay [1]; 105% (inactive) in assay [3]; 85.3% (inactive) in assay [4]; 91.9% (inactive) in assay [5]; 78.3% in assay [6] (setting [9]); 91.9% in assay [6] (setting [10]). In addition, the Her2 level in assay [2] is 85% (inactive). Further, in assay [6] (H69AR cells + 2 uM doxorubicin), the differential viability (reversal) was 13.6% (inactive). In addition, the inhibition in assay [7] is -4.55% (inactive); in assay [8], -4.6% (inactive).
As to `COc1ccc(C2C(C(C)=O)=C(O)C(=O)N2C)c(OC)c1` (stereo not given), the viability is 102% in assay [1]; 102% (inactive) in assay [3]; 109% (inactive) in assay [4]; 114% (inactive) in assay [5]; 91.7% in assay [6] (setting [9]); 114% in assay [6] (setting [10]). In addition, the Her2 level in assay [2] was 104% (inactive). Also, the differential viability (reversal) in assay [6] (H69AR cells + 2 uM doxorubicin) is 22.1% (inactive). The inhibition was 1.3% (inactive) in assay [7] and -0.83% (inactive) in assay [8].
On to `COc1cc(CN2CCSCC2)cc(OC)c1OC`, for which the viability in assay [1] is 89.5%; in assay [3] it was 89.5% (inactive); in assay [4], 88.8% (inactive); in assay [5] it was 109% (inactive); in assay [6] (setting [9]), 87.7%; in assay [6] (setting [10]), 109%. For the same compound, in assay [2], the Her2 level is 150% (inactive). The differential viability (reversal) in assay [6] (H69AR cells + 2 uM doxorubicin) is 21% (inactive). Moreover, the inhibition in assay [7] was -0.65% (inactive); in assay [8], -1.83% (inactive).
Consider `CC(=O)c1c(C)[nH]c(C(=O)NCc2cccs2)c1C`, for which the viability in assay [1] was 97%; in assay [3], 97% (inactive); in assay [4] it was 93.8% (inactive); in assay [5] it was 94.9% (inactive); in assay [6] (setting [9]), 83.7%; in assay [6] (setting [10]) it was 94.9%. Further, the Her2 level in assay [2] was 90% (inactive). The differential viability (reversal) in assay [6] (H69AR cells + 2 uM doxorubicin) was 11.2% (inactive). Further, the inhibition in assay [7] is 0.39% (inactive); in assay [8], -1.45% (inactive).
`CCOC(=O)N1CCN(C(=O)c2ccc(N3C(=O)CCC3=O)cc2)CC1`: the viability is 110% in assay [1]; 110% (inactive) in assay [3]; 104% (inactive) in assay [4]; 105% (inactive) in assay [5]; 87.6% in assay [6] (setting [9]); 105% in assay [6] (setting [10]). Further, in assay [2], the Her2 level is 110% (inactive). Also, the differential viability (reversal) in assay [6] (H69AR cells + 2 uM doxorubicin) is 17.4% (inactive). Also, the inhibition in assay [7] is -7.03% (inactive); in assay [8], -9.83% (inactive).
Consider `O=C(Nc1cccc(F)c1)N1CC=C(n2c(=O)[nH]c3ccccc32)CC1`, for which the viability in assay [1] is 111%; in assay [3], 111% (inactive); in assay [4], 93.4% (inactive); in assay [5], 81.9% (inactive); in assay [6] (setting [9]) it was 76.7%; in assay [6] (setting [10]), 81.9%. Further, in assay [2], the Her2 level is 86.5% (inactive). The differential viability (reversal) in assay [6] (H69AR cells + 2 uM doxorubicin) is 5.16% (inactive). Moreover, the inhibition is -4.21% (inactive) in assay [7] and 0.91% (inactive) in assay [8].
Turning to `COc1ccccc1OCc1ccc(C(=O)Nc2ccncc2)o1`, the viability in assay [1] was 79.5%; in assay [3] it was 79.5% (inactive); in assay [4] it was 84.9% (inactive); in assay [5], 89.4% (inactive); in assay [6] (setting [9]), 89.4%; in assay [6] (setting [10]), 89.4%. Further, the Her2 level in assay [2] was 92% (inactive). In addition, the differential viability (reversal) in assay [6] (H69AR cells + 2 uM doxorubicin) is -0.005% (inactive). Besides, the figures for the inhibition in assay [7] and in assay [8] were -3.07% (inactive) and 6.61% (inactive), respectively.
As to `CCn1c(SCC(=O)N2c3ccccc3CCc3ccccc32)nc2c1c(=O)n(C)c(=O)n2C`, the viability in assay [1] is 87.5%; in assay [3], 87.5% (inactive); in assay [4] it was 92.5% (inactive); in assay [5] it was 94.3% (inactive); in assay [6] (setting [9]) it was 95.8%; in assay [6] (setting [10]), 94.3%. In assay [2], the Her2 level was 107% (inactive). Moreover, the differential viability (reversal) in assay [6] (H69AR cells + 2 uM doxorubicin) was -1.58% (inactive). The inhibition in assay [7] is -1.51% (inactive); in assay [8], -6.98% (inactive).
On to `c1ccc(-c2csc(N3CCCCCC3)n2)cc1`, for which the viability in assay [1] was 91.5%; in assay [3] it was 91.5% (inactive); in assay [4] it was 104% (inactive); in assay [5], 100% (inactive); in assay [6] (setting [9]), 85.6%; in assay [6] (setting [10]), 100%. The Her2 level in assay [2] is 104% (inactive). Further, the differential viability (reversal) in assay [6] (H69AR cells + 2 uM doxorubicin) is 14.9% (inactive). Also, the inhibition in assay [7] was -0.27% (inactive); in assay [8], -4.35% (inactive).
Take `CCN(CC)C(=O)c1ccc(NS(=O)(=O)c2ccccc2)cc1`: the viability was 89.5% in assay [1]; 89.5% (inactive) in assay [3]; 111% (inactive) in assay [4]; 86.1% (inactive) in assay [5]; 87.3% in assay [6] (setting [9]); 86.1% in assay [6] (setting [10]). Besides, the Her2 level in assay [2] was 130% (inactive). Further, the differential viability (reversal) in assay [6] (H69AR cells + 2 uM doxorubicin) was -1.12% (inactive). Further, the values for the inhibition in assay [7] and in assay [8] were -1.32% (inactive) and -3.44% (inactive), respectively.
Take `COc1ccccc1C1C(C#N)=C(N)Oc2cc(C)n(Cc3ccccn3)c(=O)c21` (stereo not given): the viability in assay [1] was 108%; in assay [3] it was 108% (inactive); in assay [4], 93.9% (inactive); in assay [5] it was 90.2% (inactive); in assay [6] (setting [9]) it was 92.6%; in assay [6] (setting [10]), 90.2%. Besides, the Her2 level in assay [2] is 133% (inactive). In addition, the differential viability (reversal) in assay [6] (H69AR cells + 2 uM doxorubicin) is -2.41% (inactive). Moreover, the results for the inhibition in assay [7] and in assay [8] were -0.66% (inactive) and -6.94% (inactive), respectively.
Regarding `Cc1c(/C(O)=C2/C(=O)C(=O)N(CCN3CCOCC3)C2c2cccs2)cnn1-c1ccccc1` (stereo not given), the viability in assay [1] is 88%; in assay [3], 88% (inactive); in assay [4], 116% (inactive); in assay [5] it was 96.2% (inactive); in assay [6] (setting [9]), 95%; in assay [6] (setting [10]), 96.2%. Also, the Her2 level in assay [2] is 114% (inactive). Moreover, the differential viability (reversal) in assay [6] (H69AR cells + 2 uM doxorubicin) was 1.22% (inactive). Moreover, the inhibition in assay [7] was -0.79% (inactive); in assay [8], 0.16% (inactive).
As for `CCn1cc(C(=O)N2CCN(C(=O)c3ccco3)CC2)c2cc(OC)c(OC)cc2c1=O`, the viability in assay [1] is 95%; in assay [3] it was 95% (inactive); in assay [4], 91.3% (inactive); in assay [5], 98.1% (inactive); in assay [6] (setting [9]) it was 97.9%; in assay [6] (setting [10]), 98.1%. The Her2 level in assay [2] is 84% (inactive). Moreover, the differential viability (reversal) in assay [6] (H69AR cells + 2 uM doxorubicin) was 0.175% (inactive). Also, the inhibition in assay [7] was -4.61% (inactive); in assay [8] it was -2.36% (inactive).

The viability is a read-out of living cells in per cent, often relative to untreated cells. As usually defined, the inhibition is the relative decrease from the control value, in per cent.

The values are drawn from PubChem BioAssay.
